Calls of active or inactive are those of the source. The rule behind the calls is not given here.
Key:
Canis familiaris [1] = assay: Compound was evaluated for emesis action in dogs administered subcutaneously; NA denotes inactive; assay type: functional, organism-based; conditions: Canis lupus familiaris
Method in brief: (§1)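 Five adult mongrel dogs, housed singly with food ad libitum, were given drug solutions sc, and vomiting frequency was counted over 1 h. Three doses of apomorphine hydrochloride (0.08, 0.16, 0.32 μmol/kg) as reference and three of the test compound were compared by a 3 × 3 parallel line bioassay to give relative potency with 95% confidence limits.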

Felis catus [2] = assay: Inhibition of chronotropic response to cardioaccelerator nerve stimulation in the cat; NA denotes inactive uM/kg; assay type: functional, organism-based
Method in brief: (§2)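 Cats were bilaterally vagotomized and pretreated iv with atropine sulfate (0.2 mg/kg). Right postganglionic cardioaccelerator nerves were placed on bipolar electrodes and stimulated at 2 Hz, 5-ms pulses, for 30 s at 20–25 V. Heart rate was recorded by cardiotachometer, femoral arterial pressure was monitored, and drugs were given iv via a femoral vein catheter. ED50 is in μmol/kg with 95% CL. Blockade was tested with haloperidol 0.1 mg/kg.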

Felis catus [3] = assay: Inhibition of chronotropic response to cardioaccelerator nerve stimulation in the cat at 10 uM/kg; NA denotes inactive; assay type: functional, organism-based; method in brief: as §2
Canis familiaris [4] = assay: Compound was evaluated for emesis action in dogs, administered subcutaneously; Range is (0.02-0.08); assay type: functional, Canis lupus familiaris
Felis catus [5] = organism: Felis catus; assay: Inhibition of chronotropic response to cardioaccelerator nerve stimulation in the cat; assay type: functional; method in brief: as §2
Rattus norvegicus [6] = assay: Compound was evaluated for rotational behavior in rats and (contralateral turning) circling response were recorded at a dose of 0.41 umol/Kg; assay type: functional
Method in brief: (§3)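 Male Sprague Dawley rats received a unilateral stereotaxic injection of 6-hydroxydopamine hydrobromide (6 μg in 3 μL) into the substantia nigra region (anterior 24, lateral 1.8, vertical 7.0). Drug was then given sc, and contralateral turns were counted over the next 1 h and reported as turns/h at the stated dose.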

Felis catus [7] = organism: Felis catus; assay: Inhibition of chronotropic response to cardioaccelerator nerve stimulation in the cat; NA denotes inactive; assay type: functional, organism-based; method in brief: as §2
Canis familiaris [8] = assay: Compound was evaluated for emesis action in dogs, administered subcutaneously; NA denotes inactive; assay type: functional, organism-based; conditions: Canis lupus familiaris; method in brief: as §1
Rattus norvegicus [9] = assay: Compound was evaluated for rotational behavior in rats and (contralateral turning) circling response were recorded at a dose of 400 umol/Kg; IA=Inactive; assay type: functional, organism-based
Rattus norvegicus [10] = assay: Compound was evaluated for rotational behavior in rats and (contralateral turning) circling response were recorded at a dose of 14.0 umol/kg; IA = inactive; assay type: functional, organism-based; method in brief: as §3
Rattus norvegicus [11] = assay: Compound was evaluated for rotational behavior in rats and (contralateral turning) circling response were recorded at a dose of 5.85 umol/Kg; assay type: functional; method in brief: as §3
Rattus norvegicus [12] = assay: Compound was evaluated for rotational behavior in rats and (contralateral turning) circling response were recorded at a dose of 11.7 umol/Kg; assay type: functional; method in brief: as §3
Rattus norvegicus [13] = assay: Compound was evaluated for rotational uM/kg; assay type: functional, organism-based; method in brief: as §3
Felis catus [14] = assay: Inhibition of chronotropic response to cardioaccelerator nerve stimulation in the cat; NI denotes no inhibition up to 1.55 uM/kg; assay type: functional, organism-based; method in brief: as §2

Compound: CNC1CCc2c(ccc(C)c2O)C1 (configuration not stated)
- Potency ratio (Canis familiaris [1]): inactive
- ED50 (Felis catus [2]): inactive

Compound: CCCNC1CCc2c(ccc(C)c2O)C1 (configuration not stated)
- ED50 (Felis catus [3]): inactive

Compound: CN1CCc2cccc3c2[C@H]1Cc1ccc(O)c(O)c1-3 [APOMORPHINE]
- Potency ratio (Canis familiaris [4]): 0.046
- ED50 (Felis catus [5]): 0.022 µmol/kg
- Rotational behavior (Rattus norvegicus [6]): 175.21 turns hr-1

Compound: Cc1ccc2c(c1O)CCC(NC(C)C)C2 (configuration not stated)
- ED50 (Felis catus [7]): inactive
- Potency ratio (Canis familiaris [8]): inactive

Compound: Br.CCN(CC)C1CCc2c(ccc(C)c2O)C1 (configuration not stated)
- ED50 (Felis catus [5]): 0.48 µmol/kg
- Rotational behavior (Rattus norvegicus [9]): inactive

Compound: Cc1ccc2c(c1O)CCC(N(C)C)C2 (configuration not stated)
- Rotational behavior (Rattus norvegicus [10]): inactive

Compound: Br.CCCN(CCC)C1CCc2c(ccc(C)c2O)C1 (configuration not stated)
- Rotational behavior (Rattus norvegicus [11]): 131.43 turns hr-1
- Rotational behavior (Rattus norvegicus [12]): 346.86 turns hr-1
- ED50 (Felis catus [5]): 0.025 µmol/kg

Compound: Cc1ccc2c(c1O)CCC(N)C2 (configuration not stated)
- Activity (Rattus norvegicus [13]): NI
- ED50 (Felis catus [14]): No inhibition

Compound: CCNC1CCc2c(ccc(C)c2O)C1 (configuration not stated)
- ED50 (Felis catus [2]): inactive
